A short description of data set [1]: Inhibition of Escherichia coli Mn-SOD by […] reduction assay. The gist of the method:
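Commercial Mn-SOD from Escherichia coli assayed by spectrophotometric NBT-reduction method, in which superoxide reduces NBT.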

Data set [2] relates to Leishmania braziliensis. The data set is described as follows: Antileishmanial activity against promastigote form of […] MHOM/BR/1975/M2904 infected in J774.2 cells assessed as inhibition of number of amastigotes per host cell at IC25 concentration incubated for 12 hrs followed by compound washout measured after 48 hrs by microscopic analysis. It counts as functional, MHOM/BR/75/M2904. Put shortly:
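J774.2 cells seeded at 1 × 10^4 cells/well on coverslips and cultured 2 days. Infected with promastigotes at 10:1 with drug at IC25 added immediately, for 12 h at 37 °C in 5% CO2. Parasites and drug washed out, then grown 10 days with washing and fresh medium every 48 h. On methanol-fixed, Giemsa-stained slides, % infected cells and amastigotes per infected cell scored from more than 200 host cells. Three determinations.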

Data set [3] relates to Leishmania braziliensis. Briefly: Antileishmanial activity against promastigote form of […] Leishmania braziliensis MHOM/BR/1975/M2904 infected in J774.2 cells assessed as inhibition of infection in host cells at IC25 concentration incubated for 12 hrs […] by microscopic analysis. It counts as functional, MHOM/BR/75/M2904.
Data set [4] can be described thus: Ratio of compound selectivity index to glucantime selectivity index for amastigote form of Leishmania braziliensis MHOM/BR/1975/M2904 infected in J774.2 cells over mouse J774.2 cells. The gist of the method:
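J774.2 macrophages in MEM + 2 mM glutamine + 20% inactivated FCS were infected with stationary-phase promastigotes (10:1) for 24 h at 37 °C, 5% CO2. After washing, compounds were added at […] for 72 h. Amastigote reduction was scored in methanol-fixed, Giemsa-stained preparations; IC50 by regression; triplicates. SI = J774.2 IC50 (72 h flow cytometry)/amastigote IC50; ratio is versus Glucantime SI.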

The nature of data set [5]: Ratio of compound selectivity index to glucantime selectivity index for promastigote form of Leishmania braziliensis MHOM/BR/1975/M2904 over mouse J774.2 cells.
Data set [6] concerns Leishmania braziliensis. Briefly: Antileishmanial activity against axenic amastigote form of Leishmania braziliensis MHOM/BR/1975/M2904 after 72 hrs by haemocytometric analysis. It counts as functional, MHOM/BR/75/M2904. Conditions: Leishmania braziliensis, MHOM/BR/75/M2904, 72 h. The gist of the method: (§1)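 Axenic amastigotes made by culturing promastigotes 3 days at 37 °C in M199 with 10% heat-inactivated FCS plus organic acids, amino acids, sucrose, bicarbonate, MES, haemin and gentamicin, pH 5.4. Compound effect counted in a Neubauer haemocytometer chamber. IC50 by linear regression of Kc values at 1, 10, 25, 50 and 100.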

A short description of data set [7]: Ratio of compound selectivity index to glucantime selectivity index for promastigote form of Leishmania infantum MCAN/ES/2001/UCM-10 over mouse J774.2 cells. Put shortly: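 J774.2 toxicity: 72 h at the same concentrations, viability by flow cytometry with propidium iodide/fluorescein diacetate; IC50 by linear regression. SI = macrophage IC50/parasite IC50; ratio is compound SI over Glucantime SI.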

Data set [8] can be described thus: Selectivity index, ratio of IC50 for mouse J774.2 cells to IC50 for axenic amastigote form of Leishmania infantum MCAN/ES/2001/UCM-10. Conditions: J774.2 cells, read-out: Ratio IC50. Type of data set: toxicity. The gist of the method: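 Axenic amastigotes obtained by 3-day promastigote transformation in supplemented M199 + 10% heat-inactivated FCS, pH 5.4, 37 °C. […] Host toxicity: J774.2, 72 h, PI/FDA flow cytometry. SI = macrophage IC50/axenic amastigote IC50; ratio is compound SI over Glucantime SI.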

The subject of data set [9] is Leishmania infantum. Briefly: Antileishmanial activity against axenic amastigote form of Leishmania infantum MCAN/ES/2001/UCM-10 after 72 hrs by haemocytometric analysis. Conditions: Leishmania infantum, MCAN/ES/2001/UCM-10, 72 h. Type of data set: functional, organism-based. The gist of the method: as §1
For data set [10], the system named is Leishmania infantum. Briefly: Antileishmanial activity against amastigote form of Leishmania infantum MCAN/ES/2001/UCM-10 infected in J774.2 cells after 72 hrs by haemocytometric analysis. Type of data set: functional, organism-based. Conditions: Leishmania infantum, MCAN/ES/2001/UCM-10, J774.2, 72 h. Put shortly: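 J774.2 macrophages grown in MEM with 2 mM glutamine and 20% inactivated FCS at 37 °C in 5% CO2. Infected with stationary-phase promastigotes at 10:1 for 24 h, then washed free of non-phagocytosed parasites. Compounds at 1, 10, 25, 50 and 100 for 72 h. Amastigotes counted on methanol-fixed, Giemsa-stained preparations and % reduction taken vs untreated. IC50 by linear regression of Kc values; three separate determinations.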

In data set [11] the test system is Leishmania braziliensis. Briefly: Antileishmanial activity against promastigote form of Leishmania braziliensis MHOM/BR/1975/M2904 assessed as electro-dense vesicles at IC25 concentration after 96 hrs by MET microscopic analysis. Type of data set: functional. Conditions: MHOM/BR/75/M2904. The gist of the method:
(§2)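 Promastigotes at 5 × 10^5 cells/mL in MTL medium with compound at IC25 for 96 h. Ultrastructure examined by transmission electron microscopy against untreated control parasites.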

The subject of data set [12] is Leishmania braziliensis. The data set is described as follows: Antileishmanial activity against promastigote form of Leishmania braziliensis MHOM/BR/1975/M2904 assessed as mortality at IC25 concentration after 96 hrs by MET microscopic analysis. Type of data set: functional. Conditions: MHOM/BR/75/M2904. Put shortly:
as §2

Data set [13] concerns Leishmania braziliensis. Briefly: Antileishmanial activity against promastigote form of Leishmania braziliensis MHOM/BR/1975/M2904 assessed as ethanol metabolite production at IC25 concentration after 96 hrs by H1-NMR analysis. Type of data set: functional, MHOM/BR/75/M2904. Put shortly: (§3)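 Promastigote cultures, initial 5 × 10^5 cells/mL, given the IC25 of compound; controls left untreated. Incubated 96 h at 28 °C, then centrifuged at 400g for 10 min. Excreted metabolites in the medium identified by 1H NMR spectra and compared with untreated control.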

The subject of data set [14] is Leishmania braziliensis. The data set is described as follows: Antileishmanial activity against promastigote form of Leishmania braziliensis MHOM/BR/1975/M2904 assessed as change in lactate metabolite production at IC25 concentration after 96 hrs by H1-NMR analysis. Type of data set: functional, MHOM/BR/75/M2904. The gist of the method:
as §3

Data set [15] can be described thus: Inhibition of promastigote form Leishmania braziliensis MHOM/BR/1975/M2904 Fe-SOD by NBT reduction assay. Also on record: species or system Leishmania braziliensis MHOM/BR/75/M2904. The gist of the method: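 Promastigotes sonicated in sucrose/Tris-HCl/EDTA buffer, pH 7.8, and centrifuged. Protein precipitating at 35–85% ammonium sulphate desalted into 20 mM potassium phosphate with 1 mM EDTA, pH 7.8. Protein measured by Bradford. Fe-SOD activity read spectrophotometrically as inhibition of NBT reduction by superoxide, with compounds at 0.1–50. IC50 by linear regression of Kc values; three determinations; Newman-Keuls test vs control homogenate.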

Data set [16] is described as follows: Inhibition of promastigote form Leishmania infantum MCAN/ES/2001/UCM-10 Fe-SOD by NBT reduction assay. Put shortly: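 Promastigotes sonicated in STE buffer (pH 7.8). The 35–85% ammonium sulphate fraction was desalted into 20 mM potassium phosphate/1 mM EDTA, pH 7.8, and protein was measured by Bradford. Fe-SOD activity was read spectrophotometrically as inhibition of NBT reduction by superoxide (Beyer–Fridovich); one unit gives 50% inhibition of the rate. Compounds tested at […]; IC50 by linear regression; three determinations, Newman–Keuls test.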

Data set [17] concerns Leishmania infantum. Briefly: Antileishmanial activity against promastigote form of Leishmania infantum MCAN/ES/2001/UCM-10 assessed as ethanol metabolite production at IC25 concentration after 96 hrs by H1-NMR analysis. It counts as functional. The gist of the method:
as §3

Active and inactive are the calls of the source. No cut-off for these calls is given here.

The IC50 is the concentration needed to halve the response being measured. A lower IC50 goes with greater potency in that assay.

With `Br.NCCN1CCNCc2cccc(n2)CNCC1`, the IC50 is 381 µM in [1]; 16 µM in data set [6]; 29.2 µM in [9]; 25.6 µM in data set [10]; 15.1 µM in data set [15]; 6.5 µM in [16]. In addition, the “inhibition (INH)” value in data set [2] is given as 55%; in [3] it was 64%. For the same compound, the Ratio worked out at 29 in [4], 30 in [5] and 15 in data set [7]. The selectivity ratio in data set [8] is 8. In addition, the outcome in data set [11] and in [12] was Active. The Activity in [13] and in data set [14] was 6% throughout.

As to `Cl.c1cc2nc(c1)CNCCN(CCNCc1cccc3ccccc13)CCNC2`, the 50% inhibitory concentration (IC50) in [1] was 408 µM; in data set [6] it was 24.9 µM; in [9], 28.1 µM; in [10], 17.4 µM; in data set [15], 16.6 µM; in data set [16] it was 17.6 µM. Moreover, the “inhibition (INH)” value in data set [2] stood at 59%; in [3], 71%. Moreover, the figures for the Ratio in data set [4], in [5] and in data set [7] were 27, 49 and 23, respectively. For the same compound, the selectivity ratio in [8] worked out at 13. In addition, the outcome in data set [11] and in [12] was Active. For the same compound, the Activity in data set [13] is on record as -6%; in [14] it was 0%; in data set [17] it was 110%.

Take `Cl.c1ccc(CNCCN2CCNCc3cccc(n3)CNCC2)nc1`: the 50% inhibitory concentration (IC50) in data set [1] is 178 µM; in data set [6], 16 µM; in data set [9], 25.4 µM; in [10], 19.6 µM; in [15], 1.3 µM; in [16] it was 16.1 µM. The “inhibition (INH)” value in data set [2] is on record as 67%; in [3], 83%. The Ratio in data set [4] worked out at 30; in [5] it was 37; in data set [7], 20. Besides, in data set [8], the selectivity ratio was found to be 10. The outcome in [11] and in [12] was Active. In addition, the Activity in [13] is -71%; in data set [14] it was 0%; in data set [17], 10%.

In the case of `Cl.c1cncc(CNCCN2CCNCc3cccc(n3)CNCC2)c1`, the IC50 is 641 µM in [1]; 23.9 µM in data set [6]; 15.9 µM in data set [9]; 6.3 µM in data set [10]; 9 µM in data set [15]; 5.7 µM in [16]. The “inhibition (INH)” value was determined as 80% in data set [2] and 86% in data set [3]. Also, the Ratio in data set [4] was 57; in [5] it was 34; in [7] it was 31. Also, in data set [8], the selectivity ratio was determined as 29.4. Moreover, the result in data set [11] and in data set [12] was Active. For the same compound, the Activity in [13] was -59%; in data set [14], 19%; in data set [17], 28%.

Source of the values: ChEMBL document CHEMBL2331406, “In vitro activity of scorpiand-like azamacrocycle derivatives in promastigotes and intracellular amastigotes of Leishmania infantum and Leishmania braziliensis” (Eur J Med Chem, 2013).
